The source made the active and inactive calls. The calls are words filed in the database; no cut-off is given here.
Columns and labels:
Mus musculus [1] = assay: Analgesic activity in sc dosed mouse assessed as inhibition of AcOH-induced writhing; format: functional
[2] = Acute toxicity in sc dosed mouse; format: organism-based; conditions: in vivo
Mus musculus [3] = assay: Analgesic activity in mouse assessed as inhibition of AcOH-induced writhing up to 10 mg/kg, sc; format: functional, organism-based; set-up: dose 10 mg/kg
Mus musculus [4] = assay: Analgesic activity in mouse assessed as inhibition of AcOH-induced writhing up to 22.5 mg/kg, sc; format: functional, organism-based; set-up: dose 22.5 mg/kg
Oryctolagus cuniculus [5] = assay: Narcotic antagonist activity in iv dosed rabbit assessed as inhibition of morphine-induced respiratory depression; format: functional
How it was run: (§1)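 Rabbits given test compound iv; read-out is antagonism of morphine-induced respiratory depression; expressed as AD50 in mg/kg or as % antagonism at a fixed dose.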

Mus musculus [6] = assay: Analgesic activity in sc dosed mouse by hot-plate method; format: functional; conditions: Mus musculus, sc; read-out: ED50
Oryctolagus cuniculus [7] = assay: Narcotic antagonist activity in rabbit assessed as inhibition of morphine-induced respiratory depression at 5 mg/kg, iv; format: functional; how it was run: as §1
Rhesus monkey = assay: Suppression of abstinence syndrome in morphine-dependent rhesus monkey at 10 mg/kg; format: functional, organism-based; set-up: dose 10 mg/kg; conditions: Macaca mulatta
Mus musculus [8] = assay: Analgesic activity in sc dosed mouse assessed as time duration of activity by hot-plate method; format: functional
[9] = Mus musculus, sc, read-out: ED50

## Br.CC1N(C)C2CCCC1(c1cccc(OC(=O)c3ccccc3)c1)C2 (racemic)
Mus musculus [1]; [9]
  ED50: 5.7 mg/kg
[2]
  LD50: 156 mg/kg

## Cl.O=C(CCCN1CC2(c3cccc(O)c3)CCCC1C2)c1ccccc1 (racemic)
Mus musculus [1]; [9]
  ED50: 5.2 mg/kg
[2]
  LD50: > 100 mg/kg

## CC1C2CCCC1(c1cccc(O)c1)CN2C (racemic; 13) [listing 1 of 2 here]
Mus musculus [3]
  Activity: inactive

## CCCN1C2CCCC(c3cccc(O)c3)(C2)C1C.Cl (racemic)
Mus musculus [4]
  Activity: inactive
Oryctolagus cuniculus [5]
  AD50: 0.03 mg/kg
[2]
  LD50: > 30 mg/kg

## COc1cccc(C23CCCC(C2)NC3)c1.O=C(O)C(=O)O (racemic)
Mus musculus [4]
  Activity: inactive
[2]
  LD50: > 100 mg/kg

## Cl.O=C(CCCN1CC2(c3cccc(O)c3)CCCC1C2)c1ccc(F)cc1 (racemic)
Mus musculus [1]; [9]
  ED50: 2 mg/kg
[2]
  LD50: > 100 mg/kg

## CC(C)=CCN1CCC2(C)c3cc(O)ccc3CC1C2C.Cl (stereo not drawn) [PENTAZOCINE HYDROCHLORIDE]
Mus musculus [1]; [9]
  ED50: 4.5 mg/kg
Mus musculus [6]
  ED50: 12.3 mg/kg
Oryctolagus cuniculus [5]
  AD50: 1.5 mg/kg
[2]
  LD50: 190 mg/kg

## CN1CC2(c3cc(O)cc(O)c3)CCCC1C2 (racemic)
Mus musculus [4]
  Activity: inactive
[2]
  LD50: > 225 mg/kg

## Br.CC1N(C)C2CCCC1(c1ccc(O)c(O)c1)C2 (racemic)
Mus musculus [3]
  Activity: inactive
[2]
  LD50: > 10 mg/kg

## CCN1C2CCCC(c3cccc(O)c3)(C2)C1C.Cl (racemic)
Mus musculus [4]
  Activity: inactive
[2]
  LD50: > 30 mg/kg

## Cl.O=C(CCN1CC2(c3ccccc3)CCCC1C2)c1ccccc1 (racemic)
Mus musculus [4]
  Activity: inactive
[2]
  LD50: > 100 mg/kg

## C=CCN1CC2(c3ccccc3)CCCC1C2.O=C(O)C(=O)O (racemic)
Mus musculus [4]
  Activity: inactive
Oryctolagus cuniculus [5]
  AD50: 2.2 mg/kg
[2]
  LD50: > 100 mg/kg

## C#CCN1C2CCCC(c3cccc(O)c3)(C2)C1C.Cl (racemic)
Mus musculus [1]; [9]
  ED50: 22.5 mg/kg
Oryctolagus cuniculus [5]
  AD50: 0.19 mg/kg
[2]
  LD50: > 100 mg/kg

## C#CCN1CC2(c3cccc(O)c3)CCCC1C2.O=C(O)C(=O)O (racemic)
Mus musculus [4]
  Activity: inactive
Oryctolagus cuniculus [5]
  AD50: 1.6 mg/kg
[2]
  LD50: > 100 mg/kg

## Br.CC(C)=CCN1C2CCCC(c3cccc(O)c3)(C2)C1C (racemic)
Mus musculus [1]; [9]
  ED50: 15 mg/kg
Oryctolagus cuniculus [5]
  AD50: 0.086 mg/kg
[2]
  LD50: > 30 mg/kg

## O=C(O)C(=O)O.c1ccc(C23CCCC(C2)N(CC2CC2)C3)cc1 (racemic)
Mus musculus [4]
  Activity: inactive
Oryctolagus cuniculus [7]
  inhibition in vivo at 5 mg/kg: 41%
[2]
  LD50: > 30 mg/kg

## CC1C2CCCC1(c1cccc(O)c1)CN2C (racemic; 13) [listing 2 of 2 here]
Oryctolagus cuniculus [5]
  AD50: 1.1 mg/kg
[2]
  LD50: > 30 mg/kg

## CCOC(=O)C1(c2ccccc2)CCN(C)CC1.Cl [MEPERIDINE HYDROCHLORIDE]
Mus musculus [1]; [9]
  ED50: 4.5 mg/kg
Mus musculus [6]
  ED50: 4.7 mg/kg
[2]
  LD50: 273 mg/kg

## COc1ccc2c3c1O[C@H]1[C@@H](O)C=C[C@H]4[C@@H](C2)N(C)CC[C@@]341.COc1ccc2c3c1O[C@H]1[C@@H](O)C=C[C@H]4[C@@H](C2)N(C)CC[C@@]341.O.O=P(O)(O)O.O=P(O)(O)O [CODEINE PHOSPHATE]
Mus musculus [1]; [9]
  ED50: 9.5 mg/kg
Mus musculus [6]
  ED50: 7.5 mg/kg
[2]
  LD50: 231 mg/kg

## C=CCN1CC2(c3cccc(O)c3)CCCC1C2.Cl (racemic)
Mus musculus [4]
  Activity: inactive
Oryctolagus cuniculus [5]
  AD50: 1.7 mg/kg
[2]
  LD50: > 100 mg/kg

## CC1C2CCCC1(c1cccc(O)c1)CN2C (racemic; 15) [listing 1 of 2 here]
Oryctolagus cuniculus [5]
  AD50: 0.18 mg/kg

## Cl.Oc1cccc(C23CCCC(C2)N(CC2CC2)C3)c1 (racemic)
Mus musculus [1]; [9]
  ED50: 30 mg/kg
Oryctolagus cuniculus [5]
  AD50: 1.8 mg/kg
[2]
  LD50: > 100 mg/kg

## C=CCN1CC[C@]23c4c5ccc(O)c4O[C@H]2C(=O)CC[C@@]3(O)[C@H]1C5.Cl [NALOXONE HYDROCHLORIDE]
Oryctolagus cuniculus [5]
  AD50: 0.0044 mg/kg

## Br.CC1N(C)C2CCCC1(c1cccc(OC(=O)c3cccnc3)c1)C2 (racemic)
Mus musculus [1]; [9]
  ED50: 5.5 mg/kg
[2]
  LD50: 184 mg/kg

## CC1C2CCCC1(c1cccc(O)c1)CN2C (racemic; 15) [listing 2 of 2 here]
Mus musculus [3]
  Activity: inactive

## Cl.Oc1cccc(C23CCCC(C2)N(CC2CCC2)C3)c1 (racemic)
Oryctolagus cuniculus [5]
  AD50: 3.5 mg/kg
Mus musculus [3]
  Activity: inactive
[2]
  LD50: > 30 mg/kg

## Br.CCC1N(C)C2CCCC1(c1cccc(O)c1)C2 (racemic)
Mus musculus [1]; [9]
  ED50: 8.8 mg/kg
[2]
  LD50: 59.8 mg/kg

## CC1N(C)C2CCCC1(c1ccccc1)C2.Cl (racemic)
Mus musculus [1]; [9]
  ED50: 20 mg/kg
Mus musculus [6]
  ED50: 20 mg/kg
Rhesus monkey
  Activity: inactive
[2]
  LD50: > 30 mg/kg

## Br.CC1NC2CCCC1(c1cccc(O)c1)C2 (racemic)
Mus musculus [4]
  Activity: inactive
[2]
  LD50: > 100 mg/kg

## Br.CC1N(C)C2CCCC1(c1cccc(O)c1)C2 (racemic; 8)
Mus musculus [1]
  ED50: 4.5 mg/kg
Mus musculus [6]
  ED50: 8 mg/kg
Oryctolagus cuniculus [5]
  AD50: 2.6 mg/kg
Mus musculus [8]
  Time: 127 min
[2]
  LD50: 113 mg/kg

## CCCCN1C2CCCC(c3cccc(O)c3)(C2)C1C.Cl (racemic)
Mus musculus [3]
  Activity: inactive
[2]
  LD50: > 30 mg/kg

## O=C(O)C(=O)O.Oc1cccc(C23CCCC(C2)N(CCc2ccccc2)C3)c1 (racemic)
Mus musculus [4]
  Activity: inactive
[2]
  LD50: > 100 mg/kg

Reference: ChEMBL document CHEMBL3244161, “Azabicycloalkanes as analgetics. 3. Structure-activity relationships of 1-phenyl-6-azabicyclo[3.2.1]octanes and absolute stereochemistry of (+)-1-(3-hydroxyphenyl)-6-methyl-6-azabicyclo[3.2.1]octane and its 7-endo-methyl derivative” (J Med Chem, 1977)
